Data set [1] addresses T1, DNA topoisomerase 2-alpha (Homo sapiens, UniProt P11388). Description: Inhibition of topoisomerase 2alpha in human SW620 organoids transfected with VimPro-GFP reporter assessed as reversion of epithelial-mesenchymal transition by measuring reduction in vimentin expression at 10 uM after 72 hrs by Hoechst 33342 staining based GFP reporter gene assay. Summed up:
(§1)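 SW620 cells stably carrying VimPro-GFP or EcadPro-mCherry (puromycin selected) grown as organoids and dosed 72 h. Stained with 16 μM Hoechst 33342 for 1 h and imaged as 15 z-layers, 26.5 μm apart. Nuclei segmented and GFP- or mCherry-positive cells counted above background thresholds. Percent positive cells normalised to DMSO.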
For orientation: A reporter such as luciferase makes a cellular process visible.

A short description of data set [2]: Drug metabolism in CD-1 mouse active microsomes assessed as CYP450-mediated oxidative phase 1 metabolite formation measured within 30 mins by LC-MS/MS analysis. It counts as ADME. Conditions: 0.5 h.
Data set [3] has as its target T1, DNA topoisomerase 2-alpha. As to the kind of experiment: Inhibition of topoisomerase 2alpha in human SW620 organoids transfected with EcadPro-RFP reporter assessed as reversion of epithelial-mesenchymal transition by measuring increase in E-cadherin expression at 10 uM after 72 hrs by Hoechst 33342 staining based mCherryRFP reporter gene assay. The essentials: as §1

In data set [4] the test system is SW-620. Description: Anticlonogenic activity against human SW620 cells assessed as loss of cancer stem cell stemness by measuring inhibition of colony formation at 10 uM incubated for 24 hrs followed by replating and measured after 7 days by clonogenic assay. It counts as functional, cell-based.
The nature of data set [5]: Drug metabolism in CD-1 mouse active microsomes assessed as CYP450-mediated oxidative phase 1 metabolite formation by LC-MS/MS analysis.
In data set [6] the target is T1, DNA topoisomerase 2-alpha. Description: Inhibition of topoisomerase 2alpha dependent TCF transcription in human SW620 organoids transduced with TOPflash luminescent reporter after 72 hrs by luciferase based TOPFlash reporter gene assay. Summed up: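 SW620 cells stably carrying pCDH-TOPflash-luc grown as organoids: 5,000 cells per U-bottom well in phenol red-free RPMI with 5% FBS and 2% Matrigel, 72 h. Inhibitor then applied 72 h. One-Glo luciferase and CellTiter-Glo 3D added 1:1. Luciferase signal normalised to viability, then to DMSO controls.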

Data set [7] deals with T1, DNA topoisomerase 2-alpha. Description: Inhibition of topoisomerase 2alpha dependent TCF transcription in human SW620 organoids transduced with TOPflash luminescent reporter at 10 uM after 72 hrs by luciferase based TOPFlash reporter gene assay.
Data set [8] addresses T1, DNA topoisomerase 2-alpha. As to the kind of experiment: Inhibition of human topoisomerase 2alpha mediated decatenation using kDNA as susbtrate preincubated for 20 mins followed by substrate and ATP addition and measured after 1 hr by ethidium bromide staining based gel electrophoresis method. Summed up: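 IC50 from decatenation gels: TOP2A at 4 U per reaction, compound as 2-fold serial dilutions from 58.6 nM to 30 μM, 20 min preincubation. Then 2 mM ATP plus 35 ng kDNA for 1 h at 37 °C. Gels were 0.8% agarose with ethidium bromide, with decatenated and catenated DNA marker lanes.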

Data set [9] has as its target T1, DNA topoisomerase 2-alpha. Description: Inhibition of human topoisomerase 2alpha mediated decatenation at 30 uM using kDNA as susbtrate preincubated for 20 mins followed by substrate and ATP addition and measured after 1 hr by ethidium bromide staining based gel electrophoresis method relative to control. Summed up: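 Human TOP2A (3 U) preincubated 20 min at 37 °C with compound at 30 μM in 1.2% DMSO. Reaction started with 2 mM ATP and 35 ng kDNA and run 1 h at 37 °C. Products resolved on 0.8% agarose in TBE with 0.2 μg/mL ethidium bromide; decatenated bands compared with vehicle.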

In data set [10] the test system is SW-620. Description: Cytotoxicity against human SW620 organoids assessed as cell death with loss of membrane integrity after 72 hrs by CellTox Green assay. It counts as functional, cell-based. Particulars: SW-620, 72 h. The essentials: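 SW620 tumor organoids exposed 72 h to inhibitor over 0–40 μM together with CellTox Green Express (0.5X). Whole-well mean fluorescence imaged (ex 488, em 500–550 nm). Normalised to lysis buffer as 0% viability and 0.4% DMSO as 100% viability.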

Data set [11] is described as follows: Metabolic stability in CD-1 mouse inactive microsomes incubated for 1 hr by LC-MS/MS analysis. It counts as ADME, Microsome.
In data set [12] the test system is SW-620. Description: Antiinvasive activity in human SW620 organoids transduced with NucLight-Red virus assessed as inhibition of cell invasion at 10 uM incubated for 72 hrs and measured after 72 hrs by matrigel based fluorescence analysis. It counts as functional. Summed up: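 NucLight-Red-labelled SW620 organoids treated 72 h at 10 μM in 0.1% DMSO, then dissociated. 5,000 live cells per well seeded in 50% Matrigel in the upper chamber of a migration plate, 0.5% FBS above and 20% FBS below. Invading cells tracked by bottom-side fluorescence over days, six replicates per condition.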

Data set [13] has as its target T1, DNA topoisomerase 2-alpha. Description: Poison activity at topoisomerase 2alpha in human SW620 cells assessed as induction of DNA double stranded break by measuring gamma H2AX phosphorylation up to 40 uM after 6 hrs by Hoechst-33342 staining based immunofluorescence assay. It counts as cell-based. The essentials: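 SW620 monolayers, 20,000 cells per well, treated with compound for 6 or 24 h. Fixed in 4% paraformaldehyde, then permeabilised and blocked. Stained with γ-H2AX antibody overnight at 4 °C, FITC secondary antibody, and Hoechst 33342, then imaged at 20x.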

Data set [14] in a line: Clearance in CD-1 mouse at 50 mg/kg, ip by LC-MS/MS analysis. It counts as ADME, organism-based. Particulars: in vivo. The essentials: (§2)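 Female CD-1 mice, single IP injection at 50 mg/kg in 100% DMSO. Sampling from 0.25 to 24 h, three mice per time point (21 per compound). Heparinised blood was spun to plasma, mixed 1:1 with acidified acetonitrile (0.1% formic acid or 0.1% TFA depending on compound), centrifuged, then measured by LC-MS/MS.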

Data set [15] can be described thus: Half life in CD-1 mouse microsomes measured up to 1 hr by LC-MS analysis. Type of data set: ADME, Microsome. The essentials:
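Female CD-1 mouse liver microsomes (0.5 mg/mL), substrate 1 μg/mL and 1.5 mM NADPH in 0.1 M phosphate buffer pH 7.4 at 37 °C. Samples taken from 0 to 60 min and quenched with an equal volume of acetonitrile. Parent compound remaining measured by LC-MS/MS without internal standard.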

Data set [16] deals with T1, DNA topoisomerase 2-alpha. As to the kind of experiment: Inhibition of topoisomerase 2alpha in human SW620 organoids transfected with EcadPro-RFP reporter assessed as reversion of epithelial-mesenchymal transition by measuring increase in E-cadherin expression up to 40 uM after 72 hrs by Hoechst 33342 staining based mCherryRFP reporter gene assay. The essentials: as §1

In data set [17] the test system is Mus musculus. Description: Apparent volume of drug distribution in CD-1 mouse at 50 mg/kg, ip by LC-MS/MS analysis. It counts as ADME, organism-based. Particulars: in vivo. The essentials:
as §2

The test system of data set [18] is SW-620. Description: Induction of apoptosis in human SW620 organoids assessed as increase in cleaved caspase 3/7 level at 40 uM after 72 hrs by caspase-glo 3/7 luminescence assay relative to control. It counts as functional. Summed up:
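SW620 cells, 2,000 per well in 384-well ultra-low attachment plates with 2% Matrigel, grown 72 h into organoids, then dosed 72 h. Caspase-Glo 3/7 reagent added 1:1 and shaken 30 min; luminescence read. Staurosporine served as positive control and 0.4% DMSO as negative control.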

The nature of data set [19]: AUC(0 to t) in CD-1 mouse at 50 mg/kg, ip by LC-MS/MS analysis. Type of data set: ADME, organism-based. Particulars: in vivo. Summed up:
as §2

Data set [20] concerns SW-620. Description: Cytotoxicity against human SW620 organoids assessed as growth inhibition at 10 uM after 72 hrs by brightfield imaging of organoid volume.
Data set [21] in a line: Half life of terminal disposition phase in CD-1 mouse at 50 mg/kg, ip by LC-MS/MS analysis. Particulars: in vivo, read-out: t1/2lambda (converted). It counts as ADME, organism-based. Summed up:
as §2

The target of data set [22] is T1, DNA topoisomerase 2-alpha. As to the kind of experiment: Inhibition of topoisomerase 2alpha in human SW620 organoids transfected with VimPro-GFP reporter assessed as reversion of epithelial-mesenchymal transition by measuring reduction in vimentin expression up to 40 uM after 72 hrs by Hoechst 33342 staining based GFP reporter gene assay. Summed up: as §1
Data set [23] is described as follows: Aqueous solubility of compound in PBS at 1 mg after 18 hrs by UV based analysis. It counts as physicochemical. Summed up:
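Undissolved material removed by centrifugation at 5,000g for 45 min. UV absorption compared with a fully saturated 1-propanol solution; solubility derived by linear regression.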

Data set [24] in a line: Cmax in CD-1 mouse at 50 mg/kg, ip by LC-MS/MS analysis. It counts as ADME, organism-based. Details: dose 50 mg/kg, route intraperitoneal. Conditions: in vivo. The essentials: as §2
The subject of data set [25] is SW-620. As to the kind of experiment: Induction of early stage cell death in human SW620 organoids transfected with EcadPro-RFP reporter assessed as loss of RFP reporter activity at 40 uM at after 72 hrs by Hoechst 33342 staining based mCherryRFP reporter gene assay. Particulars: sw-620, 72 h.
Data set [26] in a line: Tmax in CD-1 mouse at 50 mg/kg, ip by LC-MS/MS analysis. It counts as ADME, organism-based. Conditions: in vivo. The essentials: as §2
Data set [27] is described as follows: Drug metabolism in CD-1 mouse active microsomes assessed as metabolite formation at rate of first-order kinetics by LC-MS/MS analysis. It counts as ADME, Microsome.
Data set [28] can be described thus: Drug metabolism in CD-1 mouse active microsomes assessed as metabolite formation at rate of biphasic kinetics by LC-MS/MS analysis. It counts as ADME, Microsome.

Values after ≈ are worked out from the molar mass of the structure shown. Active and inactive are the calls of the source. Some results are limits rather than exact numbers.

T1 sequence (P11388 whole entry): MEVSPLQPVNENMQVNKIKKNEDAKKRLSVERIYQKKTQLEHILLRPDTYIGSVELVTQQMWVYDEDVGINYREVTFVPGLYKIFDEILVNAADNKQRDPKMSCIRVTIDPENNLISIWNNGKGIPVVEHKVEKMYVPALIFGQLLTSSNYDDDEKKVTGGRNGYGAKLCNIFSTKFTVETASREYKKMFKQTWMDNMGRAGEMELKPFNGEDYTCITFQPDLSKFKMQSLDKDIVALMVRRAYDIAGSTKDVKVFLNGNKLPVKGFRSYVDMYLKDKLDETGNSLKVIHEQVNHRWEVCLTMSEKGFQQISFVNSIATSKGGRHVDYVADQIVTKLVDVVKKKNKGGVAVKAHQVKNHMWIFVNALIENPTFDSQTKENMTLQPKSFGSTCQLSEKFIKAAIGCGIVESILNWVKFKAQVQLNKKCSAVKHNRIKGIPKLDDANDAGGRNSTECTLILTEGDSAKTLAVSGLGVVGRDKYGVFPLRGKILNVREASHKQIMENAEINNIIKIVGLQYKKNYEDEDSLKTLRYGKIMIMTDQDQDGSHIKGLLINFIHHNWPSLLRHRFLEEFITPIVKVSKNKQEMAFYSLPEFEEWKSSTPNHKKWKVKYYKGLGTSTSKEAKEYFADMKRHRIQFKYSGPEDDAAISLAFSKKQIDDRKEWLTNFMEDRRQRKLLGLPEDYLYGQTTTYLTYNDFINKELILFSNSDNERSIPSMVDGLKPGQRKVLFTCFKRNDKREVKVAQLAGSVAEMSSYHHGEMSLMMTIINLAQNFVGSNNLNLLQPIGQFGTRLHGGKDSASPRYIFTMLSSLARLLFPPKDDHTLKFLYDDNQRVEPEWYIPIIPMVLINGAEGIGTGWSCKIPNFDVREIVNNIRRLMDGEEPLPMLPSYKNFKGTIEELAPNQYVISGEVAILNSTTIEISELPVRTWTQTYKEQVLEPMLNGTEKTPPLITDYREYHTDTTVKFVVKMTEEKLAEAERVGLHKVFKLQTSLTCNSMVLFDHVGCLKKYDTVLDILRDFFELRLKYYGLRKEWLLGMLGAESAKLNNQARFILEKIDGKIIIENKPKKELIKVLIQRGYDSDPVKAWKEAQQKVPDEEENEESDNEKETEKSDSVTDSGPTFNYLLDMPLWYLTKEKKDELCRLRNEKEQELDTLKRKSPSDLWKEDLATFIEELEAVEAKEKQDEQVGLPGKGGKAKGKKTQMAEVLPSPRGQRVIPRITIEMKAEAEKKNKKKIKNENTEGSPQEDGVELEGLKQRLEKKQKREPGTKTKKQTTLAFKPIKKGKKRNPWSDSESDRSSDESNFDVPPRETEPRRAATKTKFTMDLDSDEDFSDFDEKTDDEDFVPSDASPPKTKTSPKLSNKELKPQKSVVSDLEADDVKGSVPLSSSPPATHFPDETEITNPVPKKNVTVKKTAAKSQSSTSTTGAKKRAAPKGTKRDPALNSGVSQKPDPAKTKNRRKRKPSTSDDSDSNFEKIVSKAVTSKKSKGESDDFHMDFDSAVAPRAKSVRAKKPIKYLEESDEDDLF

Regarding `COc1cc(NC(C)=O)c(O)c2nccc(-c3ccccc3NC(=O)c3ccccc3)c12`, the inhibition result in [1], in data set [3], in data set [4], in data set [7] and in [12] was “Active” each time. Further, the Drug metabolism result in data set [2] was “Metabolite_Detected”; in data set [5] it was “Metabolite_Notdetected”. Further, the half-maximal inhibitory concentration (IC50) in data set [6] was found to be 2400 nM; in data set [8], 1200 nM. Moreover, the inhibition in data set [9] came to 100%. For the same molecule, the EC50 in data set [10] was more than 30000 nM. In data set [11], the Stability result was “Stable”.
As for `CC(=O)Nc1ccc2c(-c3cc(F)ccc3O)ccnc2c1O`, the Activity result is reported as “Not Active” in data set [13] and “Active” in data set [25]. In data set [14], this molecule showed an apparent clearance (CL/F) of 64.5 mL/min/kg. The inhibition result in data set [1], in data set [3], in [16], in data set [4], in data set [22] and in data set [7] was “Active” in each case. Also, the inhibition entry in data set [12] was “Active”. Moreover, the values for the Drug metabolism entry in [2] and in data set [5] were “Metabolite_Detected” and “Metabolite_Notdetected”, respectively. In addition, the t1/2 in data set [15] was 6.72 min. Besides, the Vz in [17] amounted to 10.9 L/kg. Also, the result in data set [18] was Active. In [19], the AUC(0-t) came out at 12500 ng·h/mL. Also, the “growth inhibition (GI)” value in [20] was “Active”. The half-life in data set [21] is 118 min. The molecule also displayed a half-maximal inhibitory concentration (IC50) in data set [6] of 2400 nM. This molecule also returned a solubility (thermodynamic) at 18 h in data set [23] of 450 µg/mL (≈ 1440 µM). Also, the inhibition in data set [9] came out at 99%. Besides, the half-maximal effective concentration (EC50) in data set [10] was more than 30000 nM. Moreover, the peak level in data set [24] (Cmax) was 19000 ng/mL. In data set [11], the Stability result was “Stable”. Further, the Tmax in [26] is 15 min.
Consider `CC(=O)Nc1ccc2c(-c3ccsc3)ccnc2c1O`, for which the Drug metabolism entry is recorded as “Metabolite_Detected” in [2], “Metabolite_Notdetected” in [5], “Metabolite_Notdetected” in [27] and “Metabolite_Detected” in [28]. In addition, the inhibition in data set [9] came to 92%. The Stability result in data set [11] is listed as “Stable”.
Consider `CC(=O)Nc1ccc2c(-c3ccccc3)ccnc2c1O`, for which the results for the Drug metabolism result in [27] and in data set [28] were “Metabolite_Notdetected” and “Metabolite_Detected”, respectively. The same molecule yielded an inhibition in [9] of 25%. Besides, in [11], the Stability result is “Stable”.
Take `Cn1ccc2c(c1=O)C(=O)c1nccc3c1c-2nc1ccccc13` [NEOAMPHIMIDINE]: the Activity entry in [13] was “Not Active”.

As usually defined, the inhibition is the change of the read-out against control, counted positive when it falls. For orientation: IC50 means the midpoint of a concentration-inhibition curve. Read a high IC50 as lower potency. For orientation: EC50 means the concentration giving half of the maximal effect. A word on the CL/F: it is clearance divided by bioavailability, as obtained after extravascular dosing. A word on the AUC(0-t): it is the area under the concentration-time curve up to a stated or last time point. A high value points to high exposure. Usually thermodynamic solubility stands for solubility found after equilibrating the solid with the medium. As usually defined, the Cmax is the peak of the concentration-time curve. The term Tmax denotes the time from dosing to the highest level.

These data come from ChEMBL document CHEMBL4321838, “Drug Design Targeting T-Cell Factor-Driven Epithelial-Mesenchymal Transition as a Therapeutic Strategy for Colorectal Cancer” (J Med Chem, 2019).
